Experimental data: ChEMBL document CHEMBL4312035, “Preliminary SAR and biological evaluation of potent HIV-1 protease inhibitors with pyrimidine bases as novel P2 ligands to enhance activity against DRV-resistant HIV-1 variants” (Eur J Med Chem, 2020)

Assays:
[1] = Cytotoxicity against human 293T cells measured after 24 hrs by CCK8 assay; assay type: cell-based; settings: HEK-293T cells
Summary of the method: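 293T cells plated at 20 000 per well and cultured 24 h before drug addition; exposure 24 h, then CCK-8 added and absorbance read at 450 nm after 2 h at room temperature. Run in triplicate; mean ± 1 SD from three independent experiments.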

[2] = system: Human immunodeficiency virus 1; test: Antiviral activity against VSV-G pseudotyped HIV1 transfected in human 293T cells co-transfected with NL4-3 HIV1 supernatant infected in human SupT1 cells treated with compound for 48 hrs assessed as inhibition of viral infection at 10 uM after 48 hrs by luciferase assay (reference value: 0 %); assay type: functional; settings: Human immunodeficiency virus 1, 48 h
[3] = system: Human immunodeficiency virus 1; test: Antiviral activity against wild-type HIV1 NL4-3 infected in human SupT1 cells infected with […] after 48 hrs by luciferase reporter assay; assay type: functional, organism-based; settings: Human immunodeficiency virus 1, NL4-3, 48 h
[4] = system: Human immunodeficiency virus 1; test: Antiviral activity against darunavir-resistant HIV1 NL4-3 infected in human […] after 48 hrs by luciferase reporter assay; assay type: functional, organism-based; settings: Human immunodeficiency virus 1, NL4-3, 48 h
Protease = Protease (Human immunodeficiency virus 1, UniProt Q9YQ12); test: Inhibition of HIV1 protease expressed in Escherichia coli using Arg-Glu (EDANS)-Ser-Gln-Asn-Tyr-Pro-Ile-Val-Gln-Lys(DABCYL)-Arg as substrate preincubated for 20 to 30 mins followed by substrate addition and measured for 10 mins by FRET assay
Sequence of Protease (Q9YQ12 whole entry): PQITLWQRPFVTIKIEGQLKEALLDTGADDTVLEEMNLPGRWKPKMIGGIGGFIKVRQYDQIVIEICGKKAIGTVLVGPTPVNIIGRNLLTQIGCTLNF
Summary of the method: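 Recombinant HIV-1 protease, purified from E. coli. Buffer: 0.1 M sodium acetate, 1 M NaCl, 1 mM EDTA, 1 mM DTT, 2% DMSO, 1 mg/mL BSA, pH 4.7. Inhibitor dissolved in DMSO. Excitation 340 nm, emission 490 nm, recorded about 10 min. Run in triplicate; IC50 as mean ± 1 SD from three independent experiments.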

[5] = system: Human immunodeficiency virus 1; test: Antiviral activity against VSV-G pseudotyped HIV1 transfected in human 293T cells co-transfected with NL4-3 HIV1 supernatant infected in human SupT1 cells treated with compound for 48 hrs assessed as inhibition of viral infection at 100 nM after 48 hrs by luciferase assay (reference value: 0 %); assay type: functional; settings: Human immunodeficiency virus 1, 48 h
[6] = system: Human immunodeficiency virus 1; test: Ratio of EC50 for antiviral activity against darunavir-resistant HIV1 NL4-3 infected in human SupT1 cells infected with supernatants from virus-infected human TZM-bl cells to EC50 for antiviral activity against wild-type HIV1 NL4-3 infected in human SupT1 cells infected with supernatants from virus-infected human TZM-bl cells; assay type: functional

Compound | CC50 at 24 h [1] | inhibition at 10 µM [2] | EC50 [3] | EC50 [4] | IC50 (Protease) | inhibition at 0.1 µM [5] | Ratio EC50 [6]
CC(C)CN(C[C@@H](O)[C@H](Cc1ccccc1)NC(=O)O[C@H]1CO[C@H]2OCC[C@H]21)S(=O)(=O)c1ccc(N)cc1 | > 100000 nM | 83.2% | 6 nM | 100 nM | – | – | –
CC(C)CN(C[C@@H](O)[C@H](Cc1ccccc1)NC(=O)Cn1cc(F)c(N)nc1=O)S(=O)(=O)c1ccc(N)cc1 | > 100000 nM | – | – | – | 105 nM | – | –
CC(C)CN(C[C@@H](O)[C@H](Cc1ccccc1)NC(=O)Cn1cc(F)c(=O)[nH]c1=O)S(=O)(=O)c1ccc(N)cc1 | 8800 nM | 63% | – | – | 16.3 nM | – | –
COc1ccc(S(=O)(=O)N(CC(C)C)C[C@@H](O)[C@H](Cc2ccccc2)NC(=O)Cn2cccnc2=O)cc1 | > 100000 nM | 50.3% | – | – | 10.3 nM | – | –
COc1ccc(S(=O)(=O)N(CC(C)C)C[C@@H](O)[C@H](Cc2ccccc2)NC(=O)Cn2cc(C)c(N)nc2=O)cc1 | > 100000 nM | – | – | – | 147 nM | – | –
COc1ccc(S(=O)(=O)N(CC(C)C)C[C@@H](O)[C@H](Cc2ccccc2)NC(=O)Cn2ccc(=O)[nH]c2=O)cc1 | > 100000 nM | 81% | 270 nM | 590 nM | 2.53 nM | 68% | 2.19
CC(C)CN(C[C@@H](O)[C@H](Cc1ccccc1)NC(=O)Cn1ccc(N)nc1=O)S(=O)(=O)c1ccc(N)cc1 | > 100000 nM | – | – | – | 153 nM | – | –
Cc1cn(CC(=O)N[C@@H](Cc2ccccc2)[C@H](O)CN(CC(C)C)S(=O)(=O)c2ccc([N+](=O)[O-])cc2)c(=O)nc1N | > 100000 nM | – | – | – | 1190 nM | – | –
CC(C)CN(C[C@@H](O)[C@H](Cc1ccccc1)NC(=O)Cn1cccnc1=O)S(=O)(=O)c1ccc(N)cc1 | > 100000 nM | – | – | – | 126 nM | – | –
COc1ccc(S(=O)(=O)N(CC(C)C)C[C@@H](O)[C@H](Cc2ccccc2)NC(=O)Cn2cc(F)c(=O)[nH]c2=O)cc1 | > 100000 nM | 83.2% | 1070 nM | 2700 nM | 1.95 nM | 51% | 2.52
Cc1cn(CC(=O)N[C@@H](Cc2ccccc2)[C@H](O)CN(CC(C)C)S(=O)(=O)c2ccc(N)cc2)c(=O)[nH]c1=O | > 100000 nM | 54% | – | – | 19.7 nM | – | –
CC(C)CN(C[C@@H](O)[C@H](Cc1ccccc1)NC(=O)Cn1cc(F)c(N)nc1=O)S(=O)(=O)c1ccc([N+](=O)[O-])cc1 | > 100000 nM | – | – | – | 482 nM | – | –
CC(C)CN(C[C@@H](O)[C@H](Cc1ccccc1)NC(=O)Cn1cc(F)c(=O)[nH]c1=O)S(=O)(=O)c1ccc([N+](=O)[O-])cc1 | 32400 nM | 32.8% | – | – | 27.6 nM | – | –
COc1ccc(S(=O)(=O)N(CC(C)C)C[C@@H](O)[C@H](Cc2ccccc2)NC(=O)Cn2cc(C)c(=O)[nH]c2=O)cc1 | > 100000 nM | 72.7% | 2500 nM | 2870 nM | 2.78 nM | – | 1.15
COc1ccc(S(=O)(=O)N(CC(C)C)C[C@@H](O)[C@H](Cc2ccccc2)NC(=O)Cn2cc(CO)c(=O)[nH]c2=O)cc1 | > 100000 nM | 59.8% | – | – | 9.07 nM | – | –
COc1ccc(S(=O)(=O)N(CC(C)C)C[C@@H](O)[C@H](Cc2ccccc2)NC(=O)Cn2cc(F)c(N)nc2=O)cc1 | > 100000 nM | – | – | – | 36 nM | – | –
Cc1cn(CC(=O)N[C@@H](Cc2ccccc2)[C@H](O)CN(CC(C)C)S(=O)(=O)c2ccc(N)cc2)c(=O)nc1N | > 100000 nM | – | – | – | 375 nM | – | –
Cc1cn(CC(=O)N[C@@H](Cc2ccccc2)[C@H](O)CN(CC(C)C)S(=O)(=O)c2ccc([N+](=O)[O-])cc2)c(=O)[nH]c1=O | > 100000 nM | – | – | – | 44.3 nM | – | –
CC(C)CN(C[C@@H](O)[C@H](Cc1ccccc1)NC(=O)Cn1ccc(=O)[nH]c1=O)S(=O)(=O)c1ccc([N+](=O)[O-])cc1 | > 100000 nM | 51% | – | – | 20.1 nM | – | –
CC(C)CN(C[C@@H](O)[C@H](Cc1ccccc1)NC(=O)Cn1cc(CO)c(=O)[nH]c1=O)S(=O)(=O)c1ccc(N)cc1 | > 100000 nM | – | – | – | 241 nM | – | –
CC(C)CN(C[C@@H](O)[C@H](Cc1ccccc1)NC(=O)Cn1cccnc1=O)S(=O)(=O)c1ccc([N+](=O)[O-])cc1 | > 100000 nM | – | – | – | 245 nM | – | –
CC(C)CN(C[C@@H](O)[C@H](Cc1ccccc1)NC(=O)Cn1ccc(=O)[nH]c1=O)S(=O)(=O)c1ccc(N)cc1 | > 100000 nM | 48.4% | – | – | 20.1 nM | – | –
CC(C)CN(C[C@@H](O)[C@H](Cc1ccccc1)NC(=O)Cn1cc(CO)c(=O)[nH]c1=O)S(=O)(=O)c1ccc([N+](=O)[O-])cc1 | > 100000 nM | – | – | – | 405 nM | – | –
COc1ccc(S(=O)(=O)N(CC(C)C)C[C@@H](O)[C@H](Cc2ccccc2)NC(=O)Cn2ccc(N)nc2=O)cc1 | > 100000 nM | 33.2% | – | – | 9.04 nM | – | –
CC(C)CN(C[C@@H](O)[C@H](Cc1ccccc1)NC(=O)Cn1ccc(N)nc1=O)S(=O)(=O)c1ccc([N+](=O)[O-])cc1 | > 100000 nM | – | – | – | 411 nM | – | –
Cc1ccnc2c1NC(=O)c1cccnc1N2C1CC1 [NEVIRAPINE] | – | – | – | – | – | 76 to 77% | –
